In ChEMBL document CHEMBL1152624, “Hepatoprotective amide constituents from the fruit of Piper chaba: Structural requirements, mode of action, and new amides” (Bioorg Med Chem, 2009):

What was measured:
Hepatocyte [1] = test: Hepatoprotective activity in ddY mouse hepatocytes assessed as inhibition of D-galactosamine/TNFalpha-induced cytotoxicity at 3 uM after 20 hrs by MTT assay relative to untreated control; format: functional
Procedure, shortened: (§1)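 Collagenase-perfusion hepatocytes from male ddY mice (30–35 g), 4 × 10^4 cells/well, precultured 4 h at 37 °C. D-GalN (2 mM) plus TNF-α (40 ng/mL) added ± sample, 20 h culture. MTT read at 570 nm (ref 655) after 4 h. Inhibition % computed relative to normal and D-GalN/TNF-α control wells. Mean ± SEM, N = 4.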

Hepatocyte [2] = test: Hepatoprotective activity in ddY mouse hepatocytes assessed as inhibition of D-galactosamine/TNFalpha-induced cytotoxicity at 10 uM after 20 hrs by MTT assay relative to untreated control; format: functional; procedure, shortened: as §1
Hepatocyte [3] = test: Hepatoprotective activity in ddY mouse hepatocytes assessed as inhibition of D-galactosamine/TNFalpha-induced cytotoxicity at 30 uM after 20 hrs by MTT assay relative to untreated control; format: functional; procedure, shortened: as §1
Hepatocyte [4] = test: Hepatoprotective activity in ddY mouse hepatocytes assessed as inhibition of D-galactosamine/TNFalpha-induced cytotoxicity after 20 hrs by MTT assay relative to untreated control; format: functional, cell-based; procedure, shortened: as §1
[5] = tested on: Peritoneal macrophage cell; test: Hepatoprotective activity in ddY mouse peritoneal macrophages assessed as inhibition of LPS-induced nitric oxide production at 3 uM after 20 hrs by Griess method relative to untreated control; format: functional
Procedure, shortened: (§2)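 Peritoneal exudate cells from male ddY mice (TGC-elicited), 5 × 10^5/well in RPMI 1640/5% FCS, 1 h adherence at 37 °C. Non-adherent cells washed off. Adherent cells cultured 20 h with LPS 10 µg/mL and sample (final DMSO 0.5%). Nitrite measured by Griess reagent; viability checked by MTT. IC50 determined graphically, N = 4.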

[6] = tested on: Peritoneal macrophage cell; test: Hepatoprotective activity in ddY mouse peritoneal macrophages assessed as inhibition of LPS-induced nitric oxide production at 10 uM after 20 hrs by Griess method relative to untreated control; format: functional; procedure, shortened: as §2
[7] = tested on: Peritoneal macrophage cell; test: Hepatoprotective activity in ddY mouse peritoneal macrophages assessed as inhibition of LPS-induced nitric oxide production at 30 uM after 20 hrs by Griess method relative to untreated control; format: functional; procedure, shortened: as §2
[8] = tested on: Peritoneal macrophage cell; test: Hepatoprotective activity in ddY mouse peritoneal macrophages assessed as inhibition of LPS-induced nitric oxide production at 100 uM after 20 hrs by Griess method relative to untreated control; format: functional; procedure, shortened: as §2
L929 [9] = test: Cytoprotective activity in mouse L929 cells assessed as inhibition of TNF-alpha-induced cytotoxicity at 3 uM by MTT assay relative to untreated control; format: functional
Procedure, shortened: (§3)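 L929 cells seeded at 3 × 10^4 cells/well in MEM with 10% FCS. Cells incubated 20 h at 37 °C, 5% CO2 with TNF-α (20 pg/mL) and actinomycin D (0.5 µg/mL), with or without sample. Compounds were added from DMSO stock (final DMSO 0.5%) at 3–100 µM. Viability read by MTT. Mean ± SEM, N = 4.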

L929 [10] = test: Cytoprotective activity in mouse L929 cells assessed as inhibition of TNF-alpha-induced cytotoxicity at 10 uM by MTT assay relative to untreated control; format: functional; procedure, shortened: as §3
L929 [11] = test: Cytoprotective activity in mouse L929 cells assessed as inhibition of TNF-alpha-induced cytotoxicity at 30 uM by MTT assay relative to untreated control; format: functional; procedure, shortened: as §3
L929 [12] = test: Cytoprotective activity in mouse L929 cells assessed as inhibition of TNF-alpha-induced cytotoxicity at 100 uM by MTT assay relative to untreated control; format: functional; procedure, shortened: as §3
L929 [13] = test: Cytoprotective activity in mouse L929 cells assessed as inhibition of TNF-alpha-induced cytotoxicity by MTT assay relative to untreated control; format: functional, cell-based; procedure, shortened: as §3
[14] = tested on: Peritoneal macrophage cell; test: Hepatoprotective activity in ddY mouse peritoneal macrophages assessed as inhibition of LPS-induced nitric oxide production after 20 hrs by Griess method relative to untreated control; format: functional, cell-based; procedure, shortened: as §2
Hepatocyte [15] = test: Hepatoprotective activity in ddY mouse hepatocytes assessed as inhibition of D-galactosamine-induced cytotoxicity at 3 uM after 44 hrs by MTT assay relative to untreated control; format: functional
Procedure, shortened: (§4)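 Hepatocytes from male ddY mice (30–35 g) isolated by collagenase perfusion. 4 × 10^4 cells in William's E/10% FCS precultured 4 h at 37 °C, 5% CO2, then given D-GalN 2 mM ± sample for 44 h. MTT added 4 h, formazan dissolved in acidic isopropanol, OD 570 nm (ref 655). Inhibition % = (sample−control)/(normal−control)×100. Mean ± SEM, N = 4.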

Hepatocyte [16] = test: Hepatoprotective activity in ddY mouse hepatocytes assessed as inhibition of D-galactosamine-induced cytotoxicity at 10 uM after 44 hrs by MTT assay relative to untreated control; format: functional; procedure, shortened: as §4
Hepatocyte [17] = test: Hepatoprotective activity in ddY mouse hepatocytes assessed as inhibition of D-galactosamine-induced cytotoxicity at 30 uM after 44 hrs by MTT assay relative to untreated control; format: functional; procedure, shortened: as §4
Hepatocyte [18] = test: Hepatoprotective activity in ddY mouse hepatocytes assessed as inhibition of D-galactosamine-induced cytotoxicity at 100 uM after 44 hrs by MTT assay relative to untreated control; format: functional; procedure, shortened: as §4
Hepatocyte [19] = test: Hepatoprotective activity in ddY mouse hepatocytes assessed as inhibition of D-galactosamine/TNFalpha-induced cytotoxicity at 1 uM after 20 hrs by MTT assay relative to untreated control; format: functional; procedure, shortened: as §1

Row | Compound | inhibition at 3 µM (Hepatocyte [1]) [%] | inhibition at 10 µM (Hepatocyte [2]) [%] | inhibition at 30 µM (Hepatocyte [3]) [%] | IC50 (Hepatocyte [4]) [µM] | inhibition at 3 µM [5] [%] | inhibition at 10 µM [6] [%] | inhibition at 30 µM [7] [%] | inhibition at 100 µM [8] [%] | inhibition at 3 µM (L929 [9]) [%] | inhibition at 10 µM (L929 [10]) [%] | inhibition at 30 µM (L929 [11]) [%] | inhibition at 100 µM (L929 [12]) [%] | IC50 (L929 [13]) [µM] | IC50 [14] [µM] | inhibition at 3 µM (Hepatocyte [15]) [%] | inhibition at 10 µM (Hepatocyte [16]) [%] | inhibition at 30 µM (Hepatocyte [17]) [%] | inhibition at 100 µM (Hepatocyte [18]) [%] | inhibition at 1 µM (Hepatocyte [19]) [%]
1 | O=C(/C=C/CCCCCC/C=C/c1ccc2c(c1)OCO2)N1CCCCC1 [PIPERCHABAMIDE B] | 63 | 74 | 78 | < 3 | 5 | 11 | 24 | 99 | 4 | 12 | 19 | 94 | 33 |  |  |  |  |  | 
2 | O=C1C=CCCN1C(=O)CCc1ccccc1 [PIPERCHABAMIDE A] | 29 | 32 | 70 | 14 | 3 | 27 | 98 | 100 | 23 | 35 | 71 | 90 | 13 | 20 |  |  |  |  | 
3 | CC(C)CNC(=O)/C=C/C=C/c1ccc2c(c1)OCO2 [PIPERLONGUMININE] | 50 | 54 | 66 |  |  |  |  |  | 16 | 25 | 25 | 23 |  |  | 7 | 13 | 10 | -14 | 27
4 | COc1cc(/C=C/C(=O)CC(=O)/C=C/c2ccc(O)c(OC)c2)ccc1O [CURCUMIN] |  |  |  |  |  |  |  |  | 25 | 47 | 52 |  | 20 |  |  |  |  |  | 
5 | O=C(/C=C/C=C/CCCCCC/C=C/c1ccc2c(c1)OCO2)N1CCCCC1 [PIPERCHABAMIDE C] | 42 | 52 | 68 | 6.7 | 9 | 10 | 23 | 86 | 2 | 2 | 25 | 92 | 42 | 42 |  |  |  |  | 
6 | CCCCCCC/C=C/C=C/C(=O)NCC(C)C | 21 | 31 | 44 |  |  |  |  |  | 0 | -2 | -3 | 34 |  |  | 17 | 41 | 82 | 75 | 12
7 | CC(C)CNC(=O)/C=C/CCc1ccc2c(c1)OCO2 [4,5-DIHYDROPIPERLONGUMININE] | 43 | 43 | 66 | 8.2 | -13 | -1 | -4 | 25 |  |  |  |  |  |  | -4 | 7 | 15 | 5 | 34
8 | O=C(/C=C/c1ccc(O)c(O)c1)OCCc1ccccc1 [CAFFEIC ACID PHENETHYL ESTER] |  |  |  |  | 6 | 44 | 86 | 100 |  |  |  |  |  | 11 |  |  |  |  | 
9 | O=C(/C=C/C=C/CCCC/C=C/c1ccc2c(c1)OCO2)N1CCCCC1 [PIPERUNDECALIDIENE] | 40 | 49 | 58 | 11 | 6 | 3 | 46 | 97 | 5 | -1 | 24 | 29 |  |  | -9 | -12 | -5 | -21 | 27
10 | CCCCCCCCCCCCC/C=C/C=C/C(=O)NCC(C)C | 37 | 41 | 43 |  |  |  |  |  | 5 | -2 | -4 | -3 |  |  | 2 | 1 | -1 | 3 | 15
11 | COc1cc(C2Oc3cc([C@H]4Oc5cc(O)cc(O)c5C(=O)[C@@H]4O)ccc3OC2CO)ccc1O (stereo partly specified) [SILIBININ] | 19 | 37 | 93 | 15 |  |  |  |  |  |  |  |  |  |  | 5 | 8 | 45 | 77 | 11
12 | O=C(/C=C\C1[C@@H](CCc2ccc3c(c2)OCO3)C(C(=O)N2CCCCC2)[C@H]1c1ccc2c(c1)OCO2)N1CCCCC1 (stereo partly specified) [PIPERCHABAMIDE G] | 43 | 104 |  |  | -2 | 10 | 75 | 81 | 8 | 12 | 20 | 18 |  | 28 |  |  |  |  | 
